# Where a chain is given by its changes, count along the chain named.
# Tests used:
# [1] = target: T1, MRGPRX2 mutants (Homo sapiens, UniProt Q96LB1, I135A); experiment: BRET2 Gq activation, MRGPRX2 mutants; format: cell-based; conditions: MRGPRX2 I135(ICL2)A
# T1 sequence (Q96LB1 1-330 I135A): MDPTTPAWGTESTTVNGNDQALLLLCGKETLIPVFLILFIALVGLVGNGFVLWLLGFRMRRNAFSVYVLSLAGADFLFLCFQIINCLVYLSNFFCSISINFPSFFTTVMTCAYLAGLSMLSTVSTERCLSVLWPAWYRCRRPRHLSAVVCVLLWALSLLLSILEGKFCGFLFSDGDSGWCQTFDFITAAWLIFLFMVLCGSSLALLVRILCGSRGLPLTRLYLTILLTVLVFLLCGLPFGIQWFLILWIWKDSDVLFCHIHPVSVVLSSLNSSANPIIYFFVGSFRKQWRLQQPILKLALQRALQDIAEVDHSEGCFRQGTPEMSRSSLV
# [2] = tested on: MRGPRX2 mutants; experiment: BRET2 Gq activation, MRGPRX2 mutants; format: cell-based, human
# [3] = target: T1, MRGPRX2 mutants; experiment: BRET2 Gi1 activation, MRGPRX2 mutants; format: cell-based; conditions: MRGPRX2 I135(ICL2)A
# [4] = tested on: MRGPRX2 mutants; experiment: BRET2 Gi1 activation, MRGPRX2 mutants; format: cell-based, human; conditions: MRGPRX2 R214A, L216A
# [5] = target: MRGPRX4 Leu83Ser (Homo sapiens, UniProt Q96LA9, L83S); experiment: Agonist potency at MRGPRX4 Leu83Ser variant; format: cell-based
# Sequence of MRGPRX4 Leu83Ser (Q96LA9 whole entry L83S): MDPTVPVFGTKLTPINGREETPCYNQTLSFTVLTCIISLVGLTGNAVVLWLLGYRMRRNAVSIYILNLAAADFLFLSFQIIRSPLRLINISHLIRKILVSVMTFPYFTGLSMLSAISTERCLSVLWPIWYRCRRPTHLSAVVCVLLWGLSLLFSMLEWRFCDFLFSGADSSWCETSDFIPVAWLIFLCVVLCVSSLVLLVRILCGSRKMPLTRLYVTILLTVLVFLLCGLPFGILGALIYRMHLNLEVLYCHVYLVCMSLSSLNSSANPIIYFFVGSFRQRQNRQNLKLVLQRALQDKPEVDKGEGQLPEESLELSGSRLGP
# [6] = tested on: MRGPRX4 mutants; experiment: BRET2 Gq activation, MRGPRX4 mutants; format: cell-based, human; conditions: MRGPRX4 pocket mutants
# [7] = target: MRGPRX4 mutants (Homo sapiens, UniProt Q96LA9, Y130A); experiment: BRET2 Gq activation, MRGPRX4 mutants; format: cell-based; conditions: MRGPRX4 Y130(ICL2)A
# Sequence of MRGPRX4 mutants (Homo sapiens, UniProt Q96LA9, Y130A) (Q96LA9 whole entry Y130A): as the sequence (Q96LA9 whole entry L83S) above, with S83L, Y130A counted along it
# [8] = target: MRGPRX4 (Homo sapiens, UniProt Q96LA9); experiment: FLIPR Ca2+ assay, agonist mode, MRGPRX4 stable cells; format: cell-based; conditions: read-out: EC50, MRGPRX4 agonist
# Sequence of MRGPRX4 (Homo sapiens, UniProt Q96LA9) (Q96LA9 whole entry): as the sequence (Q96LA9 whole entry L83S) above, with S83L counted along it
# [9] = target: MRGPRX1 (Homo sapiens, UniProt Q96LB2); experiment: PRESTO-Tango single-point and concentration-response assay at MRGPRX1; format: cell-based
# Sequence of MRGPRX1 (Q96LB2 whole entry): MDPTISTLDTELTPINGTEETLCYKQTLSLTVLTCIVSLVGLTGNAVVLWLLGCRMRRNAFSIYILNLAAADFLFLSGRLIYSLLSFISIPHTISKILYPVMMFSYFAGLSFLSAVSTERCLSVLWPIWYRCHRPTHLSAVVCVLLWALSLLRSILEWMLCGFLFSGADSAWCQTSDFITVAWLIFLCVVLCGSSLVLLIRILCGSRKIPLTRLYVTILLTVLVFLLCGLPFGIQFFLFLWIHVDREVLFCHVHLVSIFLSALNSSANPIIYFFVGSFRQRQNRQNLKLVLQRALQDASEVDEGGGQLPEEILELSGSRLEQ
# How it was run: (§1)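 HTLA cells in DMEM + 1% dialyzed FBS were PEI-transfected in-plate with PRESTO-Tango receptor DNA (17 ng/well). After overnight culture, test compound at 3 μM final was added for 18–20 h without medium change. Luminescence read 20 min after Bright-Glo. Assay control: D2 receptor with 0.1 mM quinpirole. Output is fold over basal RLU (n=4 technical replicates); receptors exceeding 3-fold basal were repeated as full dose–response.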
# [10] = tested on: 320 GPCRs; experiment: PRESTO-Tango GPCRome screening; format: cell-based; conditions: 3 μM
# How it was run: as §1
# [11] = tested on: Kir6.2/SUR1 potassium channel; experiment: Whole-cell electrophysiology, Kir6.2/SUR1 current inhibition in HEK293 cells; format: cell-based, human
# [12] = tested on: MRGPRX4; conditions: previously identified; cited from earlier work
# [13] = target: T2, MRGPRX2 mutants (Homo sapiens, UniProt Q96LB1, F170A); experiment: BRET2 Gq activation, MRGPRX2 mutants; format: cell-based; conditions: MRGPRX2 F170(ECL2)A
# T2 sequence (Q96LB1 1-330 F170A): T1 sequence (Q96LB1 1-330 I135A) with A135I, F170A
# [14] = target: T3, MRGPRX2 mutants (Homo sapiens, UniProt Q96LB1, W243A); experiment: BRET2 Gq activation, MRGPRX2 mutants; format: cell-based; conditions: MRGPRX2 W243A
# T3 sequence (Q96LB1 1-330 W243A): T1 sequence (Q96LB1 1-330 I135A) with A135I, W243A
compound,measurement,setting,value
CN(C)[C@@H]1CCN(c2cc(-c3ccccc3)nc3ccnn23)C1 [(R)-ZINC-3573],effect of I135A mutation on stimulated Gq activation,[1],greatly reduced
same,effect of D184A and E164A substitutions on agonist stimulated Gq activation,"[2]; MRGPRX2 D184A, E164A",impaired the efficacy
same,effect of most alanine mutations in the (R)-ZINC-3573 pocket,[2]; MRGPRX2 pocket alanine mutants,greatly reduced the efficacy
same,effect of I135A mutation on stimulated Gi1 activation,[3],attenuate
same,effect of ICL3 mutations R214A and L216A on stimulated Gi1 activation,[4],impairs
C[C@]12CC3CC(C(=O)N[C@H](Cc4ccccc4)C(=O)O)(C1)C[C@@](C)(C3)C2 [MS47134],effect of Leu83Ser mutation on agonist potency,[5],greatly attenuated the potency
same,effect of most mutations surrounding MS47134 on potency,[6],greatly affected its potency
same,effect of Y130A mutation on agonist potency,[7],reduced the agonist potency
same,EC50,[8],150 nM
same,activity against MRGPRX1 in concentration-response assay,[9]; full dose-response repeat,not replicated
same,"activity at MRGPRX1, fold of basal levels of relative luminescence units","[9]; single-point assay, 3 μM",more than 3 fold
same,off-target agonist or antagonist activity across GPCRome,[10],activity only at MRGPRX4 and MRGPRX1
same,selectivity over Kir6.2/SUR1 channel compared to nateglinide,[11],higher selectivity
same,improved selectivity for MRGPRX4 over the Kir6.2/SUR1 potassium channel,[11]; MRGPRX4 FLIPR vs Kir6.2/SUR1 current inhibition,47 fold
CC(C)[C@H]1CC[C@H](C(=O)N[C@H](Cc2ccccc2)C(=O)O)CC1 [nateglinide],effect of Leu83Ser mutation on agonist potency,[5],greatly attenuated the potency
same,MRGPRX4 agonist potency,[12],low micromolar agonist
cortistatin-14 (PCKNFFWKTFSSCK),effect of F170A mutation on agonist stimulated Gq activation,[13],reduced the potency
same,effect of I135A mutation on stimulated Gq activation,[1],greatly reduced
same,effect of W243A mutation on agonist stimulated Gq activation,[14],abolished the activity
same,effect of I135A mutation on stimulated Gi1 activation,[3],attenuate
same,effect of ICL3 mutations R214A and L216A on stimulated Gi1 activation,[4],impairs

# Reference: PMC9150435 (Nature, 2021)
